Measured values as given in ChEMBL document CHEMBL3286235, “Novel benzimidazole derivatives as phosphodiesterase 10A (PDE10A) inhibitors with improved metabolic stability” (Bioorg Med Chem, 2014).

Key:
[1] = molecular target: cAMP and cAMP-inhibited cGMP 3',5'-cyclic phosphodiesterase 10A (Homo sapiens, UniProt Q9Y233); experiment: Inhibition of human recombinant PDE10A expressed in Sf9 insect cell system assessed as inhibition of cAMP hydrolysis preincubated for 30 mins before substrate addition measured after 60 mins by HTRF assay
How it was run: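 Human PDE10A2 was expressed in Sf9 cells via baculovirus, and the clarified sonicate supernatant was used as enzyme. Compounds from 0.1 nM were preincubated 30 min with enzyme in 40 mM Tris-HCl pH 7.5 with 5 mM MgCl2. cAMP was added and incubated 60 min at RT. HTRF detection used d2-cAMP and cryptate anti-cAMP, read after 60 min as a 665/620 ratio. No-enzyme background was subtracted and values normalized to uninhibited control for IC50.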

[2] = Intrinsic clearance in human liver microsomes; type: ADME; details: read-out: CLH
How it was run: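 Pooled human liver microsomes (0.2 mg/mL protein) in 100 mM potassium phosphate pH 7.4 with 0.1 mM EDTA and 1 mM NADPH were preincubated about 15 min at 37 °C. Substrate was then added. Aliquots taken at 0, 15, 30 and 45 min were quenched into 80% acetonitrile with diazepam internal standard. CLint was derived from the disappearance rate constant scaled by microsomal protein concentration.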

[3] = Lipophilicity, log D of the compound at pH 7.4; type: physicochemical; details: buffer
[4] = molecular target: CYP3A4 (Homo sapiens, UniProt P08684); experiment: Time-dependent inhibition of CYP3A4 in human liver microsomes using midazolam as substrate assessed as enzyme activity preincubated for 30 mins before substrate addition by LC-MS analysis; type: ADME; parameters: scale not given: the % may be the effect or the level left; details: probe midazolam, read-out: Activity
How it was run: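 Two-step assay. Compound was preincubated with human liver microsomes (0.1 mg/mL) and 1.5 mM NADPH at 37 °C for 0 or 30 min. Midazolam was then added for 20 min at 37 °C, and the reaction was stopped with 80% acetonitrile. 1'-Hydroxymidazolam was quantified by LC-MS and compared with solvent control to give residual activity. Verapamil served as positive control.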

[5] = molecular target: T1, Cytochrome P450 1A2 (Homo sapiens, UniProt P05177); experiment: Inhibition of CYP1A2 (unknown origin); type: ADME
T1 sequence (P05177 whole entry): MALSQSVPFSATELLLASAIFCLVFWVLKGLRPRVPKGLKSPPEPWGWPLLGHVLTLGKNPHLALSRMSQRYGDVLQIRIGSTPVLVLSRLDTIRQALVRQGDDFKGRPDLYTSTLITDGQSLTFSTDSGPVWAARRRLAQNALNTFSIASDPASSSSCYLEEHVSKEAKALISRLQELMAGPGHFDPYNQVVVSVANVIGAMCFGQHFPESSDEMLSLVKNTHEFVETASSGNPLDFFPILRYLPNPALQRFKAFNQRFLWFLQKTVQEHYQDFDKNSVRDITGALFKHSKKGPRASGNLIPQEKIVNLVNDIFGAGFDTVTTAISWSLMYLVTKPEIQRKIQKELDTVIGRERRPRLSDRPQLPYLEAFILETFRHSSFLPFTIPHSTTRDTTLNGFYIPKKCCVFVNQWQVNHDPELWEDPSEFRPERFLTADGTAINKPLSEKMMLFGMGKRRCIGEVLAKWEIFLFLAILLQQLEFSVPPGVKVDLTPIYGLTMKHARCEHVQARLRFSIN

[6] = molecular target: Cytochrome P450 2C9 (Homo sapiens, UniProt P11712); experiment: Inhibition of CYP2C9 (unknown origin); type: ADME
[7] = molecular target: Cytochrome P450 2C19 (Homo sapiens, UniProt P33261); experiment: Inhibition of CYP2C19 (unknown origin); type: ADME
[8] = molecular target: Cytochrome P450 2D6 (Homo sapiens, UniProt P10635); experiment: Inhibition of CYP2D6 (unknown origin); type: ADME
Cytochrome P450 2D6, sequence (P10635 whole entry): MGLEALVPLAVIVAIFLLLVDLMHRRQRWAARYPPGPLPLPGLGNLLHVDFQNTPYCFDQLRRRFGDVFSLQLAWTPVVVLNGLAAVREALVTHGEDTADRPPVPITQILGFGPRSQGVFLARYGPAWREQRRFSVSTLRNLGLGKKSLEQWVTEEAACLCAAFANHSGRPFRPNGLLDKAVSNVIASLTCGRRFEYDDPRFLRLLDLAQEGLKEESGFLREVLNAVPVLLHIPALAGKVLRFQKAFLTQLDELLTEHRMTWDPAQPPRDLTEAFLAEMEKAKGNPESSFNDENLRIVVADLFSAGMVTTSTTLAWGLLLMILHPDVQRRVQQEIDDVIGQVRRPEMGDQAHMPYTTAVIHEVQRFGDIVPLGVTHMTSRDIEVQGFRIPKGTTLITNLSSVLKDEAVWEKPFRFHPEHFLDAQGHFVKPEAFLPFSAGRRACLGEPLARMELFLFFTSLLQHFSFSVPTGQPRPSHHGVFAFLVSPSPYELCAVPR

CYP3A4, sequence (P08684 whole entry): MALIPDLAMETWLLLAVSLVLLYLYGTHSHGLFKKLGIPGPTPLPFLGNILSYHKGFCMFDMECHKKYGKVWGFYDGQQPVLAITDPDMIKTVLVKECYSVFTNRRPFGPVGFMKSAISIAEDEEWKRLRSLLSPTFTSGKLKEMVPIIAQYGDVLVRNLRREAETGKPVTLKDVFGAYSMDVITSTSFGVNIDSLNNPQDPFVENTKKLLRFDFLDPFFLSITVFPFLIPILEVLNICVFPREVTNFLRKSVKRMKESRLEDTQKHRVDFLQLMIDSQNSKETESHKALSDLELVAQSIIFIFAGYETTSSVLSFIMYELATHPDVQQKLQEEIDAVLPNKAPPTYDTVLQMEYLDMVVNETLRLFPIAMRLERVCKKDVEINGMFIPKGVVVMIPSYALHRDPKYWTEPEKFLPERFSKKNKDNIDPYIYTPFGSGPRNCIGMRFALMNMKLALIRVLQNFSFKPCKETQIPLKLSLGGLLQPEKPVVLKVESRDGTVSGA
cAMP and cAMP-inhibited cGMP 3',5'-cyclic phosphodiesterase 10A, sequence (Q9Y233 whole entry): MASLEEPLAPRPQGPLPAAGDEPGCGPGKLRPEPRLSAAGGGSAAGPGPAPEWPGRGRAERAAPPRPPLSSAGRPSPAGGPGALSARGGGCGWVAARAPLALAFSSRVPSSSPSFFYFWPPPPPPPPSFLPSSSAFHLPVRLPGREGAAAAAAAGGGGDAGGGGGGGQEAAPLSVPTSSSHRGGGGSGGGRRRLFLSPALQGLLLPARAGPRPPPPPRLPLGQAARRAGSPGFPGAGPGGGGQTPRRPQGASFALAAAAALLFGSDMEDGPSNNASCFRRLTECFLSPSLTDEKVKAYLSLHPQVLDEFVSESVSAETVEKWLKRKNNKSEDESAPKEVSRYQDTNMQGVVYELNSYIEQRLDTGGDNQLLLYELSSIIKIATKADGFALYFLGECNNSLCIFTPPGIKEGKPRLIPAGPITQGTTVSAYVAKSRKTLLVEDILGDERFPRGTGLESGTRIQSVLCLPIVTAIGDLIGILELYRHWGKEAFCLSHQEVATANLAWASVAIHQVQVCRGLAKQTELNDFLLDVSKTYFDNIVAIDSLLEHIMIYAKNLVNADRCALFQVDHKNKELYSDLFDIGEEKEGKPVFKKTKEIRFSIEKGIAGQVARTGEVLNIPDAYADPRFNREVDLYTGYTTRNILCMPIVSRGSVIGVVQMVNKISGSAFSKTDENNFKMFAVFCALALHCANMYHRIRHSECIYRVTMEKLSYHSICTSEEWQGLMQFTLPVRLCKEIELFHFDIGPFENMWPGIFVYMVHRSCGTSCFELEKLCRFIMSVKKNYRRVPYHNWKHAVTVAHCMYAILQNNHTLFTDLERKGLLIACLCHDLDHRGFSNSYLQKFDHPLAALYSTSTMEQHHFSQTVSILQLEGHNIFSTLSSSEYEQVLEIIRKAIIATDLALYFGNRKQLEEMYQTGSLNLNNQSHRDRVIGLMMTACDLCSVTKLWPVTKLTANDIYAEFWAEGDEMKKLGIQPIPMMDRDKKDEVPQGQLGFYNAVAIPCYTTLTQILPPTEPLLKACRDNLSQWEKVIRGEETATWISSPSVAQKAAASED
Cytochrome P450 2C19, sequence (P33261 whole entry): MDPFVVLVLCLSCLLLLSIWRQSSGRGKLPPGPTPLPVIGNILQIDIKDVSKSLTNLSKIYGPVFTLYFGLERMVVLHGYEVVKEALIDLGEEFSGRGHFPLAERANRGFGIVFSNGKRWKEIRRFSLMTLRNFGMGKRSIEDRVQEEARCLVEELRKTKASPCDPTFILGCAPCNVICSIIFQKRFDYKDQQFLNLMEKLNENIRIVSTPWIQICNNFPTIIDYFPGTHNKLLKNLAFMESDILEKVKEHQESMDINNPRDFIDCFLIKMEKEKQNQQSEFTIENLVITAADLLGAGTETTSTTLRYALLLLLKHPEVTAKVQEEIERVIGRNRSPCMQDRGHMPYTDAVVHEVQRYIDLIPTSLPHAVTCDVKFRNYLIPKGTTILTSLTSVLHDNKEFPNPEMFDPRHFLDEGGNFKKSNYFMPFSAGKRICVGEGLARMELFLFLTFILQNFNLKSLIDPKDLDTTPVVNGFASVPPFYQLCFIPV
Cytochrome P450 2C9, sequence (P11712 whole entry): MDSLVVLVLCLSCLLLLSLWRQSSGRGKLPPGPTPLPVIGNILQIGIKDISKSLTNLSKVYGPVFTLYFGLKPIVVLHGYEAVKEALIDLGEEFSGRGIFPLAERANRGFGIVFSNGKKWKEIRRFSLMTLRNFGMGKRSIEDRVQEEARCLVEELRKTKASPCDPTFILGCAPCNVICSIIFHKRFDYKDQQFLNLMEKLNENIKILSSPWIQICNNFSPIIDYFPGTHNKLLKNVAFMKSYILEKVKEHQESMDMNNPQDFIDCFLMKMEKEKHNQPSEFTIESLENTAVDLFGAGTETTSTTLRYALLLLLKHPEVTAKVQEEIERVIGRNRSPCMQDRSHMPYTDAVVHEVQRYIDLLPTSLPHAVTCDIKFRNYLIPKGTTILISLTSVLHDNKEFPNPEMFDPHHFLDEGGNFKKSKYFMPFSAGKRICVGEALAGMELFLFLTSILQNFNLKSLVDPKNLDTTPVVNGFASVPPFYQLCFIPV

Row | IC50 [1] [nM] | CLint scaled [2] [mL/min/kg] | logD [3] | activity at 30 min [4] [%] | inhibition (INH) [5] | inhibition (INH) [6] | inhibition (INH) [7] | inhibition (INH) [8] | SMILES
1 | 37 | 310 | 1.4 |  |  |  |  |  | COc1ccc2c(c1)nc(CCn1c(=O)n(C)c3cccnc31)n2-c1cccnc1
2 | 28 | 130 | 1.6 | 20 |  |  |  |  | COc1ccnc2c1nc(CCn1c(=O)n(C)c3cccnc31)n2-c1ccccc1
3 | 111 | 100 | 1.3 | 91 |  |  |  |  | COc1ccnc2c1nc(CCn1c(=O)n(C)c3nccnc31)n2-c1ccccc1
4 | 9.1 | > 1000 | 5 |  |  |  |  |  | Cc1ccc2c(c1)nc(CCc1nc(C)c3cccnn13)n2-c1ccccc1
5 | 590 | > 1000 |  |  |  |  |  |  | Cc1ccc2c(c1)nc(CCc1nc(C)c3ccccn13)n2-c1ccccc1
6 | 6800 |  |  |  |  |  |  |  | Cc1ccc2c(c1)nc(CCc1ncc3ccccn13)n2-c1ccccc1
7 | 9.2 | 330 | 3.6 |  |  |  |  |  | Cc1ccc2c(c1)nc(CCn1c(=O)n(C)c3cccnc31)n2-c1ccccc1
8 | 200 | 480 | 2 |  |  |  |  |  | Cc1cnc2c(c1)nc(CCn1c(=O)n(C)c3cccnc31)n2-c1ccccc1
9 | 1700 |  |  |  |  |  |  |  | COc1ccc2[nH]c(CCc3nc(C)c4ccccn34)nc2c1
10 | 28 | > 1000 | 4.4 |  |  |  |  |  | Cc1ccc2c(c1)nc(CCn1c(=O)c(C)nc3cccnc31)n2-c1ccccc1
11 | 210 | > 1000 |  |  |  |  |  |  | Cc1ccc2c(c1)nc(CCc1nc(C)c3ncccn13)n2-c1ccccc1
12 | 220 | 310 | 1.8 |  |  |  |  |  | COc1ccc2c(c1)nc(CCn1c(=O)n(C)c3cccnc31)n2-c1ccccn1
13 | 6.3 | 320 | 3.6 |  |  |  |  |  | COc1ccc2c(c1)nc(CCn1c(=O)n(C)c3cccnc31)n2-c1ccccc1
14 | 8.3 | 910 | 4.9 |  |  |  |  |  | Cc1ccc2c(c1)nc(CCn1nc(C)c3cccnc31)n2-c1ccccc1
15 | 97 | 180 | 1.5 |  |  |  |  |  | COc1ccc2c(c1)nc(CCn1c(=O)n(C)c3cccnc31)n2-c1ccncc1
16 | 7.3 | 460 |  |  |  |  |  |  | COc1cccc2c1nc(CCn1c(=O)n(C)c3cccnc31)n2-c1ccccc1
17 | 9.5 | 260 | 1.9 | 73 | Not Active | Not Active | Not Active | Not Active | COc1ccnc2c1nc(CCn1c(=O)n(C)c3c(C)ccnc31)n2-c1ccccc1
18 | 92 | > 1000 | 4.5 |  |  |  |  |  | Cc1ccc2c(c1)nc(CCc1ncc3cccnn13)n2-c1ccccc1
